Assay outcomes (PubChem BioAssay)
HCT116 bCat-KO = primary screen for growth suppressors in beta-catenin knockout HCT116 cells (colon tumor, human); HCT116 beta-catenin knockout viability, CellTiter-Glo, 60 h; hits give low values; viability, % at 10 µM; 140,000 tested, 1.5% active; AID 818, 2007;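 active = viability at or under a set limit, the compound median less 4 SD, cut at about 6% in these data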;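 also: 0% = Hyamine 1622 control at 20 µM and 100% = untreated cell control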
TNAP act hiacc = TNAP activators at high phosphate acceptor level, primary screen, biochemical, luminescence, uHTS; Alkaline phosphatase, tissue-nonspecific isozyme (Homo sapiens), P05186; purified TNAP, CDP-star luminescence, 1 M DEA, 30 min; hits give high values; 0 = EDTA background, 1 = DMSO-only activity; activation factor at 20 µM; 200,000 tested, under 10 active;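 active = activation factor at least 2 at 20 µM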
Target sequence (P05186 whole entry, looked up): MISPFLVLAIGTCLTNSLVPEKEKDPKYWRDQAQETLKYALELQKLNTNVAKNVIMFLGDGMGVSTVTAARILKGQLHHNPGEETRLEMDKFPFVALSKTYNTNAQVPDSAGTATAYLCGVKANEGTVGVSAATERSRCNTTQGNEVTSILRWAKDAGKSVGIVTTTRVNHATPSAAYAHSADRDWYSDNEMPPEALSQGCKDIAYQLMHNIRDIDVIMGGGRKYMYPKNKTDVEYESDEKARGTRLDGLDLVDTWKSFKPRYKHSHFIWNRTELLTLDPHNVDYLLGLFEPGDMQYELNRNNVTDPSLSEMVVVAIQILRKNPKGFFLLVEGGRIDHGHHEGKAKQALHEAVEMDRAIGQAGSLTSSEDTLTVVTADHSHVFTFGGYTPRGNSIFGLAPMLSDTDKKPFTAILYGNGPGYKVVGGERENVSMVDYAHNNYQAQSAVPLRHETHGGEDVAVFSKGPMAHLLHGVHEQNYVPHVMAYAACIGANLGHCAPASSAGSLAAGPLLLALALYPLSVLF
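Dosing: 20 µM single point. System: human TNAP. Amount: TNAP 1/800 final. Incubation: 30 min, room temperature. Read-out: TNAP activation factor scaled between EDTA and DMSO control wells. Signal: luminescence from CDP-star hydrolysis. Medium: 1 M DEA, pH 9.8, Mg2+, Zn2+. Control set: EDTA negative control, DMSO positive control.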
Lmaj promast = Leishmania major promastigote growth inhibition, primary screen; Leishmania major promastigotes, resazurin fluorescence viability; inhibition, % at 10 µM; 200,000 tested, 9% active; in the data active = inhibition above about 50%;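 also: promastigotes grown with compound for 44 hours at 28 °C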
TNAP inh hi DEA = human TNAP enzyme inhibitors, primary screen, biochemical, luminescent, high phosphate acceptor level, uHTS | purified TNAP, CDP-star luminescence, 1 M DEA | inhibition, % at 20 µM | Alkaline phosphatase, tissue-nonspecific isozyme (Homo sapiens), P05186 | 200,000 tested, 0.03% active;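 active = over 50% inhibition of tissue-nonspecific alkaline phosphatase at 20 µM in the single-dose screen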;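 also: plate controls were DMSO wells for no effect and EDTA-quenched wells as full inhibition for full effect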
HCT116 PTEN-null = growth suppression of PTEN-null HCT116, primary screen, cell-based, CellTiter-Glo; HCT116 PTEN-null viability, 60 h; hits give low values; viability, % at 10 µM; 140,000 tested, 1.2% active;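 active = viability at or below a set limit, 4 SD under the median of all tested compounds, cut at about 3.7% in these data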;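 also: PTEN knockout HCT116 line with beta catenin targeted HCT116 as companion control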
TNAP inh noacc = human TNAP enzyme inhibitors, primary screen, biochemical, luminescent, no phosphate acceptor, uHTS. Alkaline phosphatase, tissue-nonspecific isozyme (Homo sapiens), P05186. inhibition, % at 20 µM. purified TNAP, CDP-star luminescence, 30 min. 200,000 tested, 0.26% active;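 active = tissue-nonspecific alkaline phosphatase inhibition above about 50% at 20 µM in the single-dose screen, limit read from the data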;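 also: 0% = DMSO negative control and 100% = EDTA positive control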
The depositor's hits bear a star; / = no result given. Sampled rows, rich in hits. Any-hit rate of the full collection: about 9.6%.

SMILES | HCT116 bCat-KO | TNAP act hiacc | Lmaj promast | TNAP inh hi DEA | HCT116 PTEN-null | TNAP inh noacc
O=C(Nc1ccccc1Cl)c1ccc(S(=O)(=O)N2CCOCC2)cc1 | 82 | 0.9 | 10 | 5 | 86 | -2
CCOc1ccc(C(=O)NC(=S)N(Cc2ccccc2)Cc2ccccc2)cc1 | 31 | 1 | 57* | -3 | 30 | -9
Cc1nn(C)cc1CN1CCCC(C(=O)c2ccc(-c3ccccc3)c(F)c2)C1 (centres undefined) | / | 1.1 | 97* | -8 | / | -11
CCCC(=O)OC(C(=O)Nc1cc(C(F)(F)F)ccc1Cl)c1ccccc1 (centres undefined) | 107 | 1.1 | 90* | -5 | 98 | -7
COc1cc(OC)c(OC)cc1/C=N/NC(=O)c1cc(-c2cccn2C)n[nH]1 | 99 | 0.9 | 2 | 10 | 106 | 85*
Cc1ccccc1C(=O)N1CCc2cc(-c3nc(NC(=O)Cc4ccc5c(c4)OCO5)sc3C)ccc21 | 29 | 1.1 | 99* | -5 | 65 | -15
O=C(NC(=S)Nc1ccc(CN2CCOCC2)cc1)c1ccc([N+](=O)[O-])cc1Cl | / | 1 | 100* | -2 | / | 1
O=C(CCc1nnc(Cc2ccc(-c3ccccc3)cc2)o1)NCCc1cccnc1 | / | 1.1 | 5 | -8 | / | -11
CCN(CC)c1ccc2cc(C(C)=O)c(=O)oc2c1 | 101 | 0.9 | 11 | 11 | 103 | 0
CCOc1ccc(C(=O)Nc2nncs2)cc1OCC | 107 | 1 | 1 | -2 | 111 | -2
COc1ccc(CNC(=O)Nc2cccc(C(F)(F)F)c2)cc1OC | 84 | 1.1 | 6 | -6 | 85 | -26
CC(C)(C)c1ccc(C2C3=C(CCCC3=O)NC3=C2C(=O)c2ccccc23)cc1 (centres undefined) | 20 | 1 | 88* | 1 | 10 | -3
Cc1nn(CC(=O)Nc2ccc3c(c2)nc(CCN2CCCCC2)n3C)c(=O)c2ccccc12 | 61 | 1.1 | 3 | -7 | 68 | -9
O=C(CCN1CCOCC1)c1ccccc1 | 1.2* | 1.1 | 95* | -8 | 1.0* | -10
COc1ccc(CCNC(=O)COC(=O)C23CC4CC(CC(C4)C2)C3)cc1 | 97 | 1 | 2 | -1 | 95 | -7
O=C(c1ccc2c(c1)OCO2)C1CCCN(C2CCN(CCc3ccccc3)CC2)C1 (centres undefined) | / | 1.1 | 98* | -7 | / | -4
CCN(c1ccccc1)S(=O)(=O)c1ccc(OC)c(NC(=O)CNC)c1 | / | 1 | 7 | -3 | / | -4
CC(C)[C@H](NC(=O)c1ccccc1Cl)C(=O)Nc1nc(-c2ccccn2)cs1 | / | 1 | 99* | -3 | / | -24
Cc1ccc(CNC(=O)CSc2nc3c(sc4ccccc43)c(=O)n2CCCN2CCCC2)cc1 | / | 1 | 100* | -4 | / | -8
COC(=O)CN(c1ccccc1)S(=O)(=O)c1ccccc1 | / | 1.1 | 3 | -7 | / | -17
CCC(C)(C)n1nnnc1C(c1ccncc1)N1CCC(C)CC1 (centres undefined) | 85 | 1 | 0 | -2 | 87 | -9
CCc1ccc(NC(=S)N(CCCN2CCOCC2)Cc2ccccn2)cc1 | 85 | 1 | 68* | -4 | 85 | 4
O=C(NC1CCCc2ccccc21)C1CCN(S(=O)(=O)c2ccccc2F)CC1 (centres undefined) | 93 | 1 | 85* | 1 | 89 | 3
Cc1cc(C(=O)N2CCCC(C(=O)c3ccc4ccccc4c3)C2)n(C)n1 (centres undefined) | / | 1 | -6 | 2 | / | 0
CC(=O)Nc1ccc(NC(=O)C(C)OC(=O)CNS(=O)(=O)c2cccc(Cl)c2)cc1 (centres undefined) | / | 1.1 | 82* | -7 | / | -15
SMILES | HCT116 bCat-KO | TNAP act hiacc | Lmaj promast | TNAP inh hi DEA | HCT116 PTEN-null | TNAP inh noacc
Cc1ccc(N=c2ssnc2Cl)cc1 | 97 | 1 | -11 | -4 | 88 | -26
COc1ccc(-c2ccc(C3C(C#N)=C(N)Oc4n[nH]c(C)c43)o2)cc1 (centres undefined) | 57 | 0.9 | 71* | 7 | 50 | 19
CCS(=O)(=O)c1nn2c(N)c(/C=C3/C=CC(=O)C(OC)=C3)c(=O)nc2s1 | 95 | 0.7 | -5 | 34 | 89 | 29
Cc1nn(-c2ccccn2)c2nc(-c3cccs3)cc(C(=O)NCc3ccco3)c12 | 64 | 1 | 53* | -3 | 66 | -14
Cc1cc(S(=O)(=O)NCc2ccccc2)ccc1OCC(=O)NCC1CCCO1 (centres undefined) | / | 1 | 4 | -5 | / | -11
CCOC(=O)N1CCN(CCC(=O)Nc2ccc(C)c(Br)c2)CC1 | 74 | 1 | 73* | 3 | 75 | -2
CCCS(=O)(=O)N1CCC(C(=O)N2CCN(Cc3ccccc3)CC2)CC1 | 82 | 1 | -2 | -2 | 81 | -9
CCC(C)Nc1nc(Cl)nc(NCCOc2ccccc2)n1 (centres undefined) | 84 | 1 | 80* | 1 | 72 | -21
O=C(CCSCc1cccc(Cl)c1)NCCc1ccc(Cl)cc1 | 87 | 1 | -3 | 0 | 101 | -4
Cc1cc(C(=O)CSc2ncccn2)c(C)n1-c1cccc(F)c1 | 76 | 1 | -2 | 2 | 66 | -14
OCCC1CN(C2CSCCSC2)CCN1Cc1ccccc1 (centres undefined) | / | 1.1 | -1 | -8 | / | -9
COc1ccc(CNCCC(c2ccc(F)cc2)c2ccc(OC)cc2)cc1 (centres undefined) | 1.9* | 1 | 100* | -5 | 9 | -7
O=C(Nc1nnc(-c2ccc(Cl)cc2)o1)C1=COCCO1 | 85 | 1 | 54* | -3 | 91 | 4
CC(=O)Nc1ccc(Nc2cc(C)nc3c(-c4ccccc4)c(C)nn23)cc1 | 70 | 1 | 85* | 4 | 59 | -52
CCCN1CCN(CCCNC(=S)Nc2ccc3nc(N4CCN(CC)CC4)cc(C)c3c2)CC1 | / | 1 | 26 | -1 | / | 7
Cc1ccc(NC(=S)NC2CCCCC2)cc1S(=O)(=O)N(C)C | / | 1.1 | 28 | -6 | / | -15
COc1ccc(-c2csc(N3C(=O)C4C5c6ccccc6C(c6ccccc65)[C@@H]4C3=O)n2)cc1 (some centres undefined) | 100 | 1.1 | -4 | -8 | 99 | -9
O=C1/C(=C/c2ccco2)CCc2ccccc21 | 81 | 1 | -5 | 2 | 86 | -10
CCOC(=O)c1ccc(NC(=O)CC2S/C(=N/N=C/c3c[nH]c4ccccc34)NC2=O)cc1 (centres undefined) | 73 | 1 | 62* | -4 | 65 | -11
O=C(CSc1ccc2nnc(-c3ccncc3)n2n1)Nc1nccs1 | / | 0.9 | -2 | 6 | / | -1
O=C(NCc1ccco1)/C(=C\c1cccs1)NC(=O)c1ccco1 | / | 1 | -1 | 2 | / | 5
CCCNCc1cc(OC)c(OCC(=O)Nc2ccccc2)cc1Br | / | 0.9 | 46 | 10 | / | -38
O=C(N/N=C/c1ccccc1O)C1(O)c2ccccc2-c2ccccc21 | 13 | 1 | 10 | -1 | 10 | -17
